Screening results from PubChem.
An excerpt weighted towards active compounds, which were near 3.3% of everything screened.
ABHD4 inh: inhibits mouse alpha/beta hydrolase domain 4. 370,000 tested, 0.54% active. inhibition, % at 8.92 µM. Q8VD66. purified mABHD4, FP-Rh probe fluorescence polarization;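 active = inhibition exceeding the mean over every tested compound plus 3 SD, cut at about 30% in these data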
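Test system: mABHD4 protein; Read-out basis: % inhibition; Incubation: 45 min + 60 min at 25 °C; Repeats: single replicate; Technique: fluorescence polarization with parallel and perpendicular emission, 525/598 nm; Compound: 8.92 µM, single dose; Benchmarks: full inhibition S159A mutant plus DMSO, zero as sample-well median.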
rCAG RNA binder: molecules binding r(CAG) RNA repeats | r(CAG) RNA repeat, TO-PRO-1 dye displacement fluorescence | inhibition, % at 3 µM | 370,000 tested, 1.3% active | AID 651821;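 active = inhibition above the plate cutoff, the mean of all test compounds on that plate plus 3 SD, cut at about 35% in these data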;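 note: higher means more dye released from RNA so lower well fluorescence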
SIAE inh: blocks human sialic acid acetylesterase; SIAE FP-Rh probe binding, fluorescence polarization; inhibition, % at 9.66 µM; 370,000 tested, 0.69% active;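 active = inhibition above a cutoff: mean of compounds within the control limits plus 3 SD of those, cut at about 17% in these data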
TCR CD3 inh: human TCR-CD3 binding inhibition | TAMRA-labeled TCR probe fluorescence, biochemical | inhibition, % at 9.4 µM | 360,000 tested, 0.37% active | AID 651800; in the data active = inhibition above about 19%;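 note: recombinant mutant TCR 2C K166C tagged with TAMRA read by polarization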
PRMT1 FP inh: PRMT1 (human) inhibition, primary screen; recombinant PRMT1, activity-based probe fluorescence polarization; inhibition, % at 2.79 µM; 370,000 tested, 1.3% active; AID 652257;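 active = inhibition above about 21% made by adding two undisclosed values, limit read from the data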
Target sequence (Q99873 whole entry, looked up): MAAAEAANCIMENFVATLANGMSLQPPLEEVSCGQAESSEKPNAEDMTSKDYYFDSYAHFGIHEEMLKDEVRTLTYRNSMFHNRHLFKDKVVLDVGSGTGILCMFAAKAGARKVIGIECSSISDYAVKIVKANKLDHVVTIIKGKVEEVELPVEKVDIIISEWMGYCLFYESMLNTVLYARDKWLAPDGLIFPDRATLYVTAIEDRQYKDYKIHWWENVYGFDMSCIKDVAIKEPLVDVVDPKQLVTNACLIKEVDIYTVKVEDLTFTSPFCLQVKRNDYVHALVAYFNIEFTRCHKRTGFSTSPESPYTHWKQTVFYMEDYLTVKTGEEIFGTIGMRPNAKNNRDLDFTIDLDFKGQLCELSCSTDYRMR
rCAG bind conf: r(CAG) RNA repeat binding, confirmation; 4,300 tested, 70% active; AID 652065; inhibition, % at 3 µM; TO-PRO-1 dye displacement fluorescence; shares compounds with rCAG RNA binder;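 active = inhibition above a per-plate cutoff, the mean inhibition of sample wells plus 3 SD, cut at about 35% in these data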;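 note: loss of TO-PRO-1 fluorescence as compound displaces dye from 1x1 AA loop RNA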
DNA CAG counter: counter-screen for rCAG RNA binders: DNA CAG dye complex inhibitors. shares compounds with rCAG RNA binder. d(CAG) DNA oligo TO-PRO-1 dye displacement, fluorescence. inhibition, % at 3 µM. 4,300 tested, 94% active;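 active = inhibition above its plate's cutoff, the mean test-well inhibition plus 3 SD, cut at about 4.8% in these data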;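 note: hits displace the dye from DNA and so lower well fluorescence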
Hits are given with their value; – = inactive; · = no result given.

SMILES	ABHD4 inh	rCAG RNA binder	SIAE inh	TCR CD3 inh	PRMT1 FP inh	rCAG bind conf	DNA CAG counter
C[C@H]1[C@H](c2ccccc2)OC(O)([C@H](Cc2ccccc2)NC(=O)OC(C)(C)C)CN1C (stereo partly specified)	–	·	–	·	–	·	·
COc1ccc(C(=O)Nc2ccc3c(c2)C(=O)N(C)[C@H]2CC[C@H](CC(=O)NCC4CC4)O[C@@H]2CO3)cc1	–	–	–	·	–	·	·
Cc1ccc(S(=O)(=O)N2C(c3ccc(Cl)c(Cl)c3)CC=C(C(=O)O)C2c2ccc(Cl)cc2)cc1 (stereo unspecified)	–	82	–	–	–	83	52
N#CCC(=O)N1CC2(CC(c3cccc(NC(=O)COc4ccc(Cl)cc4)c3)=NO2)C[C@@H]1C(N)=O (stereo partly specified)	–	–	–	–	–	·	·
COC(=O)[C@]12C[C@H](CC(=O)NCc3ccc(OC)c(OC)c3)C(=O)N(Cc3ccco3)C1=C[C@H](C(C)C)O[C@@H]2C1CC1	–	–	–	·	–	·	·
COc1ccc(CN2C(=O)CCCC2(C)c2nnnn2-c2c(C)cccc2C)cc1OC (stereo unspecified)	–	–	–	·	–	·	·
C=CCNC(=O)N1CCC(c2nc3ccc(Cl)cc3[nH]2)CC1	–	–	–	·	–	·	·
CC1=C(C#N)C(c2ccccc2)C2=C(N1)c1ccccc1C2=O (stereo unspecified)	–	–	–	–	–	·	·
O=C1CC(c2ccccc2)=NN1c1nc(-c2ccccc2)cs1	–	65.1	–	–	–	–	15.0
O=C(O)c1[nH]c2ccccc2c1C(c1cc(Cl)cc([N+](=O)[O-])c1O)c1c(C(=O)O)[nH]c2ccccc12	68	92	–	–	–	73	37
COC(=O)C1CN(C2CC2)CCS(=O)(=O)N1Cc1cn(Cc2ccc(Cl)cc2)nn1 (stereo unspecified)	–	–	–	·	–	·	·
CC1(C(=O)NS(=O)(=O)c2ccccc2Cl)CCN1C(=O)C1(c2ccc(Cl)cc2)CC1 (stereo unspecified)	–	36	–	–	–	–	5.1
CC1=NN(c2ccccc2C(=O)O)C(=O)C1N=Nc1ccccc1 (stereo unspecified)	–	44	–	–	–	40	10
O=C(N/N=C/c1ccccc1O)c1ccc2c(c1)OCO2	–	–	–	–	–	·	·
Cc1noc(C)c1COc1ccccc1C(=O)N(C)CC(=O)Nc1ccc(F)cc1	–	–	–	–	–	·	·
Cc1ccc2c(c1)C(CS(=O)(=O)NC1CCCC1)NC2 (stereo unspecified)	–	–	–	·	–	·	·
O=C(CC(Nc1ccc(F)cc1)c1ccccc1)c1ccccc1 (stereo unspecified)	–	–	–	–	–	·	·
O=C(Nc1cccc(C(=O)Nc2ccccc2C(=O)O)c1)c1cccc(Cl)c1	–	60	–	–	–	55	18
N#C/C(=N\Nc1ccc(S(=O)(=O)N2CCc3ccccc32)cc1)C(N)=S	–	84.8	–	–	–	61.7	26.7
COC1=C(Nc2ccccc2OC)C(=O)c2ccccc2C1=O	–	–	–	–	–	·	·
COc1cc([C@@H]2CC=C(C(=O)O)[C@H](c3ccccc3)N2S(=O)(=O)c2ccc(C)cc2)cc(OC)c1OC	–	–	–	–	–	·	·
CC1(C(=O)NS(=O)(=O)c2ccccc2Cl)CCN1C(=O)CC(c1ccccc1)c1ccccc1 (stereo unspecified)	–	50	–	–	–	45	9.2
O=C(Oc1coc(CSc2ncccn2)cc1=O)c1ccc([N+](=O)[O-])cc1	–	·	–	·	–	·	·
CCOc1ccc(N2C(=O)CC(Sc3nc(-c4cccs4)cc(C(F)(F)F)c3C#N)C2=O)cc1 (stereo unspecified)	–	54	–	–	–	–	13
COc1ccc([C@@H]2CC=C(C(=O)O)[C@H](c3cccc(Cl)c3)N2S(=O)(=O)c2ccc(C)cc2)cc1OC	–	39	–	–	–	–	7.0
SMILES	ABHD4 inh	rCAG RNA binder	SIAE inh	TCR CD3 inh	PRMT1 FP inh	rCAG bind conf	DNA CAG counter
CNc1nc(-c2ccc([N+](=O)[O-])cc2)cs1	–	–	–	–	–	·	·
COC(=O)c1ccc(CSc2nc3c(cnn3-c3ccccc3)c(=O)[nH]2)o1	–	38.1	–	–	–	36.2	8.0
O=C(O)c1cccc(-n2cccc2/C=C2\NC(=O)N(Cc3ccc(F)cc3)C2=O)c1	–	–	–	–	–	·	·
COc1ccc(N=Cc2sc(O)c3ccccc23)cc1	–	–	–	–	–	·	·
Clc1cccc(Cc2c(-c3ccccc3)nc3ccc(Br)cn23)c1	–	45.5	–	–	–	37.7	9.2
Cc1ccc(C(=O)Nc2ccccc2C(=O)O)cc1S(=O)(=O)NCc1ccccc1	–	64	–	–	–	50	17
Cc1ccc([N+](=O)[O-])cc1-c1ccc(/C=C(\C#N)c2[nH]nc(N)c2C#N)o1	–	84	–	–	–	63	47
COc1cccc(Nc2nc(-c3sc(NC(=O)c4ccco4)nc3C)cs2)c1	–	36.6	–	–	–	–	16.6
O=C(O)Cn1cc(/C=C2/NC(=O)N(c3ccc(Cl)cc3)C2=O)c2ccccc21	–	60.5	–	–	–	62.0	20.9
CC1(C(=O)NS(=O)(=O)c2ccccc2)CCN1C(=O)c1ccccc1CCc1ccccc1 (stereo unspecified)	–	40	–	–	–	–	6.5
Nc1c(C(=O)N/N=C/c2ccc(Cl)cc2)cnn1-c1ccccc1	–	–	–	–	–	·	·
COc1ccc(-c2noc([C@@H]3O[C@H](CO)[C@H](O)[C@H](O)[C@H]3O)n2)cc1OC	–	–	–	–	–	·	·
COc1ccc(NS(=O)(=O)c2c(F)cc(F)c(Cl)c2F)cc1S(=O)(=O)N1CCCCC1	–	40	–	–	–	36	11
S=c1[nH]nc(COc2ccccc2)n1/N=C/c1cccc(Br)c1	–	42.4	–	–	–	44.2	14.1
Cc1c(C)n(Cc2ccc(-c3ccccc3C(=O)O)cc2)c2ccc(C(=O)N[C@@H](C)c3ccc([N+](=O)[O-])cc3)cc12	–	73.5	–	·	–	74.4	34.8
CSCC[C@H](NC(=O)c1cc2c([nH]c3ccccc32)c(-c2ccccc2)n1)C(=O)O	–	55	–	–	–	50	14
O=C(Nc1ccccc1)c1cc(Cl)nc2ccccc12	–	–	–	–	–	·	·
CCOC(=O)/C(C#N)=N/Nc1ccc(S(=O)(=O)N2CCc3ccccc32)cc1	–	39.9	–	–	–	42.2	15.1
COc1ccc(-c2csc(Nc3ncccc3C)n2)cc1OC	–	–	–	–	–	·	·
Cc1ccc(-n2ccnc(SCC(=O)NC3CCCC3)c2=O)cc1F	–	–	–	–	–	·	·
O=C(CSc1cc([N+](=O)[O-])cc(S(=O)(=O)Cc2ccccc2)c1)NC1CC1	–	56.0	–	–	–	–	5.6
CC1(C(=O)NS(=O)(=O)c2ccc(Cl)s2)CCN1C(=O)CCc1ccccc1 (stereo unspecified)	–	–	–	–	–	·	·
